Source: PubChem BioAssay (several laboratories)
Most compounds without a hit are left out; they make up all but 3.7% or so of the library.
GPR7 antag: GPR7 receptor antagonists, primary screen, cell-based, fluorescence, single concentration. Neuropeptides B/W receptor type 1 (Homo sapiens), P48145. GPR7-expressing cells, fluorescence antagonist assay. inhibition, % at 4.4 µM. 290,000 tested, 1.1% active; in the data active means inhibition above about 16%, passing the limit was not always enough;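 further: cells stimulated with the agonist NPW; 0% = agonist with vehicle and 100% = vehicle without agonist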
EP2 antag: human EP2 receptor antagonists, primary screen, TR-FRET cAMP, C6 glioma cells; 260,000 tested, 0.52% active; AID 1422, 2008; C6 glioma cells expressing human EP2; cells stimulated with saturating PGE2; inhibition, % at 25 µM; Prostaglandin E2 receptor EP2 subtype (Homo sapiens), P43116;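 active means percent inhibition above 40 after rounding to a whole number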;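 further: rat C6 glioma host cells with rolipram phosphodiesterase inhibitor present; the protocol text gives 20 µM as final concentration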
EP2 modulator: EP2 receptor modulators, cAMP readout, primary screen, cell-based, HTRF cAMP, PGE2 stimulation | Prostaglandin E2 receptor EP2 subtype (Homo sapiens), P43116 | EP2-expressing cells, cAMP HTRF FRET, PGE2 co-stimulation | induction, % at 25 µM | 260,000 tested, 0.83% active | AID 940, 2007;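 active means compounds whose cAMP rise, as percent of the full-agonist control response, exceeds 60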;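 further: rat C6 glioma line stably carrying human EP2 under a CMV promoter; the protocol text gives 20 µM as final concentration; 100% = response of wells given 1 µM PGE2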
OX1R antag-1: OX1R (HCRTR1) antagonists, primary screen, fluorescence, CHO/OX1R cells, Fluo-8 calcium, orexin A. AID 434989, 2010. 330,000 tested, 0.43% active. Orexin/Hypocretin receptor type 1 (Homo sapiens), O43613. Fluo-8 calcium fluorescence. inhibition, % at 5 µM;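 active means inhibition above its plate's threshold, mean inhibition of all tested compounds on the plate plus 3 SD, cut at about 37% in these data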;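 further: 0% = orexin A challenge wells and 100% = SB-334867-A antagonist wells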
Target sequence (O43613 whole entry, looked up): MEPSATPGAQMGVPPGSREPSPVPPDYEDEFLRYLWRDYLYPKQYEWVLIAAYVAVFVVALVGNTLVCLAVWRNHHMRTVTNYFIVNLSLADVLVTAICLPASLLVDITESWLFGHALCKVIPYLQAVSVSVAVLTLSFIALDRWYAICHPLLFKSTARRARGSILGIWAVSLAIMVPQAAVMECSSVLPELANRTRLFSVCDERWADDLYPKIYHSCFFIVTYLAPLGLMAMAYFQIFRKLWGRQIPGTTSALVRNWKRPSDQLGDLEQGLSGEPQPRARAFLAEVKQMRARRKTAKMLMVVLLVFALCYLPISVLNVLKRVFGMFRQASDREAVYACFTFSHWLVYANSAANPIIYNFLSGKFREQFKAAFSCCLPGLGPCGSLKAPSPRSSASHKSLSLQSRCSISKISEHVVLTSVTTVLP
CHO parental Ca: ATP-evoked calcium signal inhibitors, parental CHO, primary screen, counter-screen for OX1R antagonist project, cell-based, fluorescence, Fluo-8 calcium dye; AID 463079, 2010; 330,000 tested, 0.63% active; parental CHO-K1, ATP-induced calcium, Fluo-8 fluorescence; inhibition, % at 5.6 µM;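 active means inhibition above that plate's mean sample inhibition plus 3 SD, cut at about 26% in these data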;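 further: 0% = ATP-challenged DMSO wells and 100% = DMSO wells without ATP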
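material = parental CHO cells | also added = ATP as calcium-mobilizing challenge | dosing = single point at 5.6 µM | detection = intracellular calcium via Fluo-8 no-wash fluorescent dye | read-out = % inhibition | benchmarks = low control ATP plus DMSO, high control DMSO only | repeats = one well per compound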
OX1R antag-2: antagonists of human orexin 1 receptor (OX1R); OX1R-expressing cells, FRET antagonist read-out; Orexin/Hypocretin receptor type 1 (Homo sapiens), O43613; 330,000 tested, 1.8% active; inhibition, % at 6.6 µM; in the data active means inhibition mostly above about 38%, no sharp cut-off; inactive means mostly below about 40%;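 further: 0% = agonist challenge alone and 100% = reference antagonist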
GPR7 antag conf: GPR7 receptor antagonists, confirmation, cell-based, fluorescence, single concentration; GPR7-expressing cells, calcium fluorescence antagonist mode; inhibition, % at 4.4 µM; 2,400 tested, 52% active; shares compounds with GPR7 antag; in the data active means inhibition above about 24%;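 further: stimulated with the GPR7 agonist NPW; 0% = agonist plus vehicle and 100% = vehicle alone without agonist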
MCHR1 antagonist: MCHR1 antagonists in cells, counter-screen for GPR7 antagonist project, cell-based, fluorescence, human | shares compounds with GPR7 antag | MCHR1-expressing cells, fluorescence antagonist assay | inhibition, % at 4.4 µM | 2,400 tested, 62% active; in the data active means inhibition above about 22%;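 further: 0% = vehicle with agonist and 100% = vehicle without agonist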
Active calls of the source: *; / = not tested or not shown.

SMILES	GPR7 antag	EP2 antag	EP2 modulator	OX1R antag-1	CHO parental Ca	OX1R antag-2	GPR7 antag conf	MCHR1 antagonist
COc1ccc(NC(=O)c2cc3c(CO)cnc(C)c3oc2=Nc2cc(OC)cc(OC)c2)cc1	36.5*	/	/	-25.1	-30.1	10.9	-21.1	-2.8
Cc1ccc(-n2c(SCC(=O)N3CCCCC3)nc(O)c(Cc3ccccc3)c2=O)cc1	25.0*	/	/	-13.1	-12.1	3.8	10.4	3.7
CCOC(=O)N/N=C\c1ccc(OC(=O)c2ccco2)cc1	-0.3	6.5	-10.1	-22.3	-10.8	8.7	/	/
CC(=O)c1cccc(NC(=O)c2ccc(N(C)S(=O)(=O)c3ccc(C)cc3)cc2)c1	30.5*	/	/	9.3	4.3	18.0	5.1	37.5*
O=C(O)c1csc(-c2cccs2)n1	8.2	25.6	1.5	-12.2	-8.8	10.8	/	/
O=C(NC1CCCCC1)C(c1cccs1)N(Cc1cccs1)C(=O)c1cccs1 (stereo unspecified)	32.2*	24.3	39.8	-3.3	-13.3	30.5	30.9*	42.1*
CCC(=O)Nc1cccc(NC(=O)CSc2nnnn2Cc2ccccc2)c1	22.6*	13.4	4.0	-28.7	-32.8	23.8	12.1	14.0
O=C(NC1CCCC1)c1ccc(CS(=O)(=O)c2ccc(Cl)cc2)o1	-8.7	/	/	-16.5	-12.7	9.8	/	/
CCOC(=O)COc1c(Cl)cc(C2NC(=S)NC(c3ccccc3)=C2C(C)=O)cc1OC (stereo unspecified)	24.3*	4.8	-2.0	-23.9	-9.8	24.8	28.3*	1.1
COc1ccc(CC2(CO)CCN(Cc3nc(C(C)C)cs3)CC2)cc1	24.6*	6.1	-77.3	-27.8	-29.7	17.8	8.2	40.1*
Cc1cc(C=O)c(C)n1-c1ccc(Oc2ccc([N+](=O)[O-])cn2)cc1	26.7*	3.8	-2.3	-9.1	-5.4	33.8	35.9*	52.5*
CC(C)c1ccc(OCc2nnc(SCC(=O)N3CCCCC3)o2)cc1	-29.4	/	/	-17.4	-12.9	14.8	/	/
CSc1nc(N2CCOCC2)c2sccc2n1	-16.0	4.6	5.5	-15.2	-16.5	14.6	/	/
CCC(C)(C)n1nnnc1C(C(C)C)N(Cc1ccc(C)cc1)Cc1cc2cccc(C)c2[nH]c1=O (stereo unspecified)	/	5.7	38.3	/	/	/	/	/
COc1ccccc1-n1c(SCC(=O)NC2CCCCC2)nc2c(c1=O)SCC2	29.1*	8.9	40.5	-31.8	-5.8	16.5	6.1	16.9
Cc1ccccc1CN1C(=O)c2ccccc2S1(=O)=O	-16.9	/	/	-19.1	-1.8	20.3	/	/
FC(F)(F)c1nnc2n1N=C(c1cccs1)CS2	-10.7	1.4	0.3	-13.5	-11.4	1.3	/	/
COC(=O)CSc1nc(N)c(C#N)c(CC(C)C)c1C#N	26.1*	5.7	-14.3	-36.4	-3.1	16.8	9.3	13.1
CC(C)Cc1cc(C(=O)N2CCCC(CO)(Cc3ccc(F)cc3)C2)no1 (stereo unspecified)	18.2	/	/	-24.7	-25.6	4.6	/	/
CCOc1ncccc1C(=O)Nc1cccc(C(=O)Nc2cccc(S(=O)(=O)CCO)c2)c1	-13.5	10.0	11.2	11.5	-14.1	8.7	/	/
Cc1ccc2c(c1)N(CC(=O)OC(CC(C)C)C(=O)NC1CCCC1)C(=O)CO2 (stereo unspecified)	28.6*	5.4	28.6	-33.4	-13.8	24.9	30.4*	33.0*
COc1ccc(CN(CCC(c2ccccc2)C2CCOC(C)(C)C2)C(C)=O)cc1 (stereo unspecified)	23.7*	4.4	-8.4	-19.6	-18.7	9.5	4.6	26.2*
CSc1nc(Nc2ccccc2)c2ccccc2n1	/	11.3	-38.5	/	/	/	/	/
COc1ccc(C(=O)N/N=C(\C)CC(=O)N2CCN(C=O)CC2)cc1	-13.4	8.3	26.8	-12.8	-3.1	23.1	/	/
COCCCNC(=O)c1c(NC(=O)c2ccc(C)cc2)sc2c1CCCC2	/	12.3	33.0	/	/	/	/	/
SMILES	GPR7 antag	EP2 antag	EP2 modulator	OX1R antag-1	CHO parental Ca	OX1R antag-2	GPR7 antag conf	MCHR1 antagonist
CN(c1ccc(C(=O)NC2CCCC2)cc1)S(=O)(=O)c1ccc(Cl)cc1	33.2*	/	/	-23.0	-6.4	18.3	23.7	16.2
CC1CCc2onc(C(=O)O)c2C1 (stereo unspecified)	24.1*	13.2	29.4	-1.8	5.6	9.2	9.5	-4.1
COC(=O)C1CCN(C(=O)c2ccc(OC3CCN(Cc4ccccn4)CC3)cc2)CC1	-15.2	3.6	-26.1	-18.4	7.3	21.0	/	/
Cc1cc(Cl)ccc1OCC(=O)N1CCCN(C(=O)COc2ccc(Cl)cc2C)CC1	26.9*	22.5	-61.9	-16.3	-20.8	27.1	12.5	20.0
COc1cccc(C2CC(c3ccc(Cl)cc3Cl)n3nc(N)nc3N2)c1 (stereo unspecified)	26.9*	8.3	20.0	-13.8	-17.0	6.5	11.4	1.0
O=C(CSc1nnnn1-c1cccc(C(=O)O)c1)NC(c1ccccc1)c1ccccc1	-8.4	8.3	22.4	6.0	4.6	13.4	/	/
CC(=O)Nc1ccccc1NC(=O)CC(C)(C)C	-9.2	8.2	-3.0	-13.0	-10.2	1.0	/	/
CC(C)C[C@H]1CN=C(Nc2ccccc2)N1CCCC1CCCC1	45.6*	/	/	-31.0	-22.3	8.9	48.9*	35.6*
Cc1cccc(N2CCN(C(=O)COc3ccc4ccc(=O)oc4c3)CC2)c1C	36.6*	/	/	-19.9	-20.2	15.2	44.8*	41.5*
CCN1CCN(CCNC(=O)c2ccc(/C=C3/Sc4ccccc4N(Cc4ccccc4C)C3=O)cc2)CC1	26.4*	14.3	-28.2	/	/	/	82.8*	90.8*
Nc1ccccc1SC1CC(=O)N(c2ccc3c(c2)OCCO3)C1=O (stereo unspecified)	-12.1	7.7	-43.7	-17.0	-17.9	6.8	/	/
Cc1ccc2oc(=O)n(CC(=O)c3ccc(F)cc3)c2c1	24.6*	17.7	-10.5	-17.1	-3.7	-1.3	-1.2	12.4
Cc1ccc(N2C(=O)C3C4C=CC(CNC(=S)Nc5ccc(Cl)cc5)(O4)C3C2=O)cc1 (stereo unspecified)	21.0*	6.5	-79.5	-17.8	-6.7	20.2	29.3*	19.1
NC(=Nc1ccccc1)Nc1ccccc1	101.0*	/	/	34.6	41.6*	5.5	98.1*	108.0*
O=C(O)c1ccc(-n2nncc2-c2ccco2)cc1	-15.6	/	/	-22.8	-8.0	-3.8	/	/
Cc1ccc(C2CC(c3ccccc3C)n3nc(N)nc3N2)cc1 (stereo unspecified)	26.4*	9.6	-0.2	3.4	-5.3	11.3	12.3	2.8
